Reference: ChEMBL document CHEMBL4393663, “Targeting gliomas with triazene-based hybrids: Structure-activity relationship, mechanistic study and stability” (Eur J Med Chem, 2019)
The source made the active and inactive calls. The calls are words filed in the database; no cut-off is given here.

What was measured:
GL261 [1] = experiment: Induction of morphological changes in mouse GL261 cells assessed as increase in cell circularity at 10 uM incubated for 48 hrs by Hoechst 33258 staining based fluorescence microscopic analysis; format: functional
Procedure, shortened: (§1)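 After 48 h exposure, GL261 cells on coverslips fixed in 4% paraformaldehyde, permeabilized (0.1% Triton X-100), blocked 30 min, stained with Alexa Fluor-594 phalloidin and Hoechst 33258; ten random fields at 630×; circularity (4π·area/perimeter²) and aspect ratio traced manually on ≥120 cells per condition; three independent experiments.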

SH-SY5Y [2] = experiment: Induction of apoptosis in human SH-SY5Y cells assessed as increase in early apoptotic cells at 10 uM incubated for 48 hrs by annexinV-PE/7-AAD staining based flow cytometric analysis; format: functional, cell-based
Procedure, shortened: (§2)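 SH-SY5Y cells grown on poly-D-lysine/laminin, differentiated 7 days with 10 µM retinoic acid, then exposed 48 h. Adherent plus floating cells pooled, resuspended in PBS/1% BSA, stained annexin V-PE/7-AAD and counted by flow cytometry into viable, early apoptotic, late apoptotic/necrotic; two readings per sample; three independent experiments in duplicate.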

GL261 [3] = experiment: Antiinvasive activity in mouse GL261 cells assessed as reduction in cell migration at 10 uM preincubated for 48 hrs and measured after 6 hrs by giemsa staining based Boyden chamber assay; format: functional
[4] = Stability of the compound in PBS buffer at pH 7.4 assessed as half life by HPLC analysis; format: physicochemical
GL261 [5] = experiment: Induction of morphological changes in mouse GL261 cells assessed as decrease in cell aspect ratio at 10 uM incubated for 48 hrs by Hoechst 33258 staining based fluorescence microscopic analysis; format: functional; procedure, shortened: as §1
SH-SY5Y [6] = experiment: Induction of apoptosis in human SH-SY5Y cells assessed as increase in late necrotic cells at 10 uM incubated for 48 hrs by annexinV-PE/7-AAD staining based flow cytometric analysis; format: functional, cell-based; procedure, shortened: as §2
GL261 [7] = experiment: Cytotoxicity against mouse GL261 cells assessed as reduction in cell viability incubated for 48 hrs by MTS assay; format: functional, cell-based; conditions: GL261, 48 h
SH-SY5Y [8] = experiment: Induction of apoptosis in human SH-SY5Y cells assessed as reduction in cell viability at 10 uM incubated for 48 hrs by annexinV-PE/7-AAD staining based flow cytometric analysis; format: functional; procedure, shortened: as §2
[9] = Stability in 80% human plasma assessed as half life by HPLC analysis; format: ADME, cell-free
Procedure, shortened: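 Plasma pooled from 13 donors (heparin), stored at −18 °C, thawed slowly, diluted to 80% v/v with 10 mM PBS pH 7.4 at 37 °C; compound added from 10 mM acetonitrile stock; aliquots taken over time, centrifuged 12000 rpm 10 min, supernatant analyzed by HPLC for half-life; duplicate or triplicate runs.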

GL261 [10] = experiment: Cytotoxicity against mouse GL261 cells assessed as reduction in cell viability at 0.1 to 100 uM incubated for 48 hrs by MTS assay; format: functional, cell-based
[11] = target: T1, Histone deacetylase (Homo sapiens) (UniProt Q13547+O15379+Q9UBN7+Q92769+Q9UQL6+Q8WUI4+Q9BY41+Q96DB2+P56524+Q9UKV0+Q969S8); experiment: Inhibition of HDAC in human HeLa nuclear extract assessed as enzyme residual activity at 6.25 uM using Boc-Lys(acetyl)-AMC as substrate and measured after 15 mins by fluorescence assay relative to control; format: cell-free
Procedure, shortened: (§3)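 Fluorometric HDAC activity kit with HeLa nuclear extract as enzyme source; compounds from 20 mM DMSO stock, tested in duplicate. Deacetylated substrate treated with lysine developer; fluorescence read after 15 min at ex 360/em 460 nm.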

[12] = Octanol-phosphate buffered saline distribution coefficient, log D of compound at pH 7.4 at 1 mg shake for 30 mins and measured after 48 hrs by HPLC analysis; format: physicochemical
[13] = target: T1, Histone deacetylase (Homo sapiens); experiment: Inhibition of HDAC in human HeLa nuclear extract assessed as enzyme residual activity at 25 uM using Boc-Lys(acetyl)-AMC as substrate and measured after 15 mins by fluorescence assay relative to control; format: cell-free; procedure, shortened: as §3
[14] = target: T1, Histone deacetylase (Homo sapiens); experiment: Inhibition of HDAC in human HeLa nuclear extract assessed as enzyme residual activity at 100 uM using Boc-Lys(acetyl)-AMC as substrate and measured after 15 mins by fluorescence assay relative to control; format: cell-free; procedure, shortened: as §3
[15] = target: T1, Histone deacetylase (Homo sapiens); experiment: Inhibition of HDAC in human HeLa nuclear extract assessed as enzyme residual activity at 10 nM using Boc-Lys(acetyl)-AMC as substrate and measured after 15 mins by fluorescence assay relative to control; format: cell-free; procedure, shortened: as §3
[16] = target: T1, Histone deacetylase (Homo sapiens); experiment: Inhibition of HDAC in human HeLa nuclear extract assessed as enzyme residual activity at 1 uM using Boc-Lys(acetyl)-AMC as substrate and measured after 15 mins by fluorescence assay relative to control; format: cell-free; procedure, shortened: as §3
[17] = target: T1, Histone deacetylase (Homo sapiens); experiment: Inhibition of HDAC in human HeLa nuclear extract assessed as enzyme residual activity at 100 nM using Boc-Lys(acetyl)-AMC as substrate and measured after 15 mins by fluorescence assay relative to control; format: cell-free; procedure, shortened: as §3
[18] = Drug metabolism assessed as Zn2+-mediated compound decomposition by measuring aniline formation 33 uM measured at 1 min interval for 30 mins by UV-Vis spectrophotometric analysis
Procedure, shortened: (§4)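 Decomposition monitored by UV-Vis spectroscopy in methanolic solutions containing Cu2+ or Zn2+.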

[19] = Drug metabolism assessed as Cu2+-mediated compound decomposition by measuring aniline formation at 33 uM measured at 1 min interval for 30 mins by UV-Vis spectrophotometric analysis; procedure, shortened: as §4
GL261 [20] = experiment: Induction of apoptosis in mouse GL261 cells assessed as reduction in cell viability at 10 uM incubated for 48 hrs by annexinV-PE/7-AAD staining based flow cytometric analysis; format: functional
Procedure, shortened: (§5)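 GL261 cells exposed 48 h; trypsinized adherent cells combined with medium cells, pelleted, resuspended in PBS/1% BSA, stained with annexin V-PE/7-AAD; flow cytometry gating viable (both negative), early apoptotic (annexin+/7-AAD−), late apoptotic/dead (both positive); two readings per sample; three independent experiments in duplicate.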

GL261 [21] = experiment: Induction of apoptosis in mouse GL261 cells assessed as increase in early apoptotic cells at 10 uM incubated for 48 hrs by annexinV-PE/7-AAD staining based flow cytometric analysis; format: functional, cell-based; procedure, shortened: as §5
GL261 [22] = experiment: Induction of apoptosis in mouse GL261 cells assessed as increase in late apoptotic cells at 10 uM incubated for 48 hrs by annexinV-PE/7-AAD staining based flow cytometric analysis; format: functional, cell-based; procedure, shortened: as §5
GL261 [23] = experiment: Induction of apoptosis in mouse GL261 cells assessed as increase in necrotic cells at 10 uM incubated for 48 hrs by annexinV-PE/7-AAD staining based flow cytometric analysis; format: functional, cell-based; procedure, shortened: as §5
[24] = Induction of alkylation in 5'-GGGAGA-3' single stranded DNA (unknown origin) at ssDNA to compound concentration ratio of 1:250M incubated for 1 hr by ESI-MS analysis
Procedure, shortened: (§6)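 Single-stranded oligonucleotide incubated with the compound in 10 mM ammonium bicarbonate buffer, pH 8.3, at 37 °C. Aliquots were taken at intervals and extracted three times with ethyl acetate, then centrifuged. The aqueous phase was analysed by flow-injection ESI(−) HRMS in 50:50 water/acetonitrile with 0.1% formic acid. Run in triplicate.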

[25] = Drug metabolism assessed as Zn2+-mediated compound decomposition by measuring aniline formation at 33 uM measured at 30 mins interval for 12 hrs by UV-vis spectrophotometric analysis; procedure, shortened: as §4
[26] = Stability of the compound in PBS buffer at pH 7.4 at 10^-5 M measured 5 min for 60 mins in presence of glutathione by UV-Vis spectrophotometric analysis; format: physicochemical; conditions: pH 7.4, 1 h, 10 µM
[27] = Induction of alkylation in 5'-GGGAGA-3' single stranded DNA (unknown origin) at ssDNA to compound concentration ratio of 1:3 to 1:250M incubated for 7 days by ESI-MS analysis; procedure, shortened: as §6
[28] = Stability of compound in PBS buffer at pH 7.4 at 10^-5 M measured 5 min for 60 mins in presence of N-acetylcysteine by UV-Vis spectrophotometric analysis; format: physicochemical; conditions: pH 7.4, 1 h, 10 µM

Compound | half-life [4] [h] | IC50 (GL261 [7]) [µM] | half-life [9] [h] | Activity [11] [%] | logD at 30 min [12] | Activity [13] [%] | Activity [14] [%] | other results
Cn1nnc2c(C(N)=O)ncn2c1=O [TEMOZOLOMIDE] | 2 | > 100 |  |  |  |  |  | Activity (GL261 [1]): inactive; Activity (SH-SY5Y [2]): Active; Activity (GL261 [3]): Active; Activity (GL261 [5]): inactive; Activity (SH-SY5Y [6]): Active; Activity (SH-SY5Y [8]): Active
CC(C)C(=O)N(C)/N=N/c1ccc(C#N)cc1 | > 40 | > 100 | 13.9 | 95.9 | 2.95 | 92.7 | 77.6 | Activity (GL261 [10]): inactive
CCC(CC)C(=O)N(C)/N=N/c1ccc(C#N)cc1 | > 40 | > 100 | > 40 | 97.7 | 3.76 | 97.2 | 95.1 | Activity (GL261 [10]): inactive
O=C(/C=C/c1ccc2c(c1)C(=O)CC1(CCN(Cc3ccccc3)CC1)C2)NO |  |  |  |  |  |  |  | Activity [15]: 91%; Activity [16]: 10.9%; Activity [17]: 52.4%
CCCC(CCC)C(=O)N(C)/N=N/c1ccc(C)cc1 | 31.3 | > 100 | > 40 | 94.5 | 4.98 | 93.5 | 89 | 
CCCC(CCC)C(=O)N(C)/N=N/c1ccc(Cl)cc1 | 27.3 | 58.4 | > 40 | 93 | 4.62 | 85.8 | 66.4 | 
CCCC(=O)N(C)/N=N/c1ccc(C#N)cc1 | > 40 | > 100 | 15.2 | 97.1 | 3.19 | 72.5 | 54.9 | Activity (GL261 [10]): inactive; Drug metabolism [18]: Metabolite not detected; Drug metabolism [19]: Metabolite not detected
CCCC(CCC)C(=O)N(C)/N=N/c1ccc(C(N)=O)cc1 | > 40 | 11.9 | > 40 | 90.5 | 3.68 | 91.6 | 79.8 | Activity (GL261 [1]): Active; Activity (SH-SY5Y [2]): Active; Activity (GL261 [3]): Active; Activity (GL261 [5]): Active; Activity (SH-SY5Y [6]): Active; Activity (GL261 [20]): Active; Activity (GL261 [21]): Active; Activity (GL261 [22]): Active; Activity (SH-SY5Y [8]): Active; Activity (GL261 [23]): Active
CCCC(CCC)C(=O)N(C)/N=N/c1ccc(Br)cc1 | 30.4 | 80.6 | > 40 | 98.9 | 4.81 | 95.6 | 82.5 | 
CN=NNc1ccc(C#N)cc1 |  |  |  |  |  |  |  | Activity [24]: Active; Drug metabolism [25]: Metabolite detected; Drug metabolism [19]: Metabolite detected
CCOC(=O)c1ccc(/N=N/NC)cc1 |  |  |  |  |  |  |  | Drug metabolism [25]: Metabolite detected; Drug metabolism [19]: Metabolite detected
CCCC(CCC)C(=O)N(C)/N=N/c1ccc(C(C)=O)cc1 | > 40 | 47 | > 40 | 98.6 | 4.56 | 94.8 | 85.8 | 
CCCC(CCC)C(=O)N(C)/N=N/c1ccc(C(=O)OC)cc1 | 31.4 | 6.7 | > 40 | 92.9 | 4.7 | 97.3 | 92.7 | Activity (GL261 [1]): Active; Activity (SH-SY5Y [2]): Active; Activity (GL261 [3]): Active; Activity (GL261 [5]): Active; Activity (SH-SY5Y [6]): Active; Activity (GL261 [20]): Active; Activity (GL261 [21]): Active; Activity (SH-SY5Y [8]): Active
CCCC(CCC)C(=O)N(C)/N=N/c1ccc(C#N)cc1 | > 40 | > 100 | > 40 | 99.1 | 4.84 | 98 | 94.6 | Activity (GL261 [1]): Active; Stability [26]: Stable; Activity (SH-SY5Y [2]): Active; Activity (GL261 [3]): Active; Activity [27]: inactive; Stability [28]: Stable; Activity (GL261 [5]): Active; Activity (SH-SY5Y [6]): Active; Activity (GL261 [20]): Active; Activity (GL261 [21]): Active; Activity (SH-SY5Y [8]): Active
CCCC(CCC)C(=O)N(C)/N=N/c1ccc(C(=O)OCC)cc1 | 34.1 | > 100 | > 40 | 88.3 | 4.95 | 79.8 | 55.3 | Drug metabolism [18]: Metabolite not detected; Drug metabolism [19]: Metabolite not detected
